Active and inactive are the calls of the source. The rule behind the calls is not given here.
Legend:
[1] = test system: Rattus norvegicus; assay: (§1) Inhibition of ischemia/reperfusion-induced NLRP3 inflammasome activation in ischemia/reperfusion-induced myocardial injury and high fat diet fed obese Wistar rat model assessed as decrease in NLRP3 protein expression at 20 mg/kg/day, ip administered for 4 weeks followed by excised heart exposed to global ischemia for 30 mins and reperfusion for 120 mins by immunoblot analysis; format: functional, organism-based
Summary of the method: (§2)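 Left ventricles from Langendorff hearts (30 min global ischemia/120 min reperfusion) of HFD or SD rats dosed 20 mg/kg/day i.p. for the final 28 days. Tissue homogenized in RIPA buffer with protease/phosphatase inhibitors. 50 μg protein run on 8% SDS-PAGE and immunoblotted for NLRP3 (1:500), normalized to β-actin by densitometry; n=4 per group.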

[2] = Effect on glyco-metabolic profile in standard diet fed Wistar rat assessed as effect on total cholesterol level in plasma at 20 mg/kg/day, ip administered for 4 weeks; format: toxicity, organism-based; conditions: in vivo, 672 h
Summary of the method: (§3)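 Rats fed HFD or SD for 12 weeks, dosed 20 mg/kg/day i.p. in saline/2% DMSO/5% Cremophor-EL during the final 28 days. Serum obtained after sacrifice by centrifuging blood at 2000 x g, 10 min, 4 °C. Glucose read by glucometer; total, HDL and LDL cholesterol and triglycerides measured with commercial kits. n=6–7 per group.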

[3] = test system: Rattus norvegicus; assay: Antiinflammatory activity against high fat diet fed-induced metaflammation Wistar rat model assessed as reduction in HFD-induced anthropometric alterations by measuring reduction in retroperitoneal fat deposition at 20 mg/kg/day, ip administered for 4 weeks; format: functional, organism-based
Summary of the method: (§4)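 Male Wistar rats on high-fat diet (60% kcal fat) or standard diet for 12 weeks; 20 mg/kg/day i.p. or vehicle (saline, 2% DMSO, 5% Cremophor-EL) over the last 28 days. Body weight recorded weekly. After sacrifice, abdominal, epididymal, retroperitoneal and perirenal fat, liver and heart excised and weighed. Cardiac somatic index = heart weight/body weight ×100. n=6–7 per group.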

[4] = test system: Rattus norvegicus; assay: Cardioprotective activity against myocardial ischemia/reperfusion injury-induced contractile impairment and high fat diet fed obese Wistar rat model assessed as left ventricular end diastolic pressure at 20 mg/kg/day, ip administered for 4 weeks followed by excised heart exposed to global ischemia for 30 mins and reperfusion for 120 mins and measured at the end of reperfusion (reference value: 27 +/-1 mmHg); format: functional
[5] = test system: Rattus norvegicus; assay: (§5) Inhibition of ischemia/reperfusion-induced inflammation in ischemia/reperfusion-induced myocardial injury and standard diet fed Wistar rat model assessed as decrease in cardiac TNF-alpha level at 20 mg/kg/day, ip administered for 4 weeks followed by excised heart exposed to global ischemia for 30 mins and reperfusion for 120 mins by ELISA; format: functional, organism-based
Summary of the method: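 Male Wistar rats on standard or 60% kcal fat diet for 12 weeks; last 28 days i.p. 20 mg/kg/day in saline with 2% DMSO and 5% Cremophor-EL, or vehicle. Hearts perfused by Langendorff with KH buffer at 12 ml/min, 37°C, then 40 min stabilization, 30 min global no-flow ischemia and 120 min reperfusion. Cytokines measured in LV tissue; n=6–7 per group.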

[6] = test system: Rattus norvegicus; assay: Antiinflammatory activity against high fat diet fed-induced metaflammation Wistar rat model assessed as reduction in HFD-induced metabolic alterations by measuring reduction in LDL cholesterol level in plasma at 20 mg/kg/day, ip administered for 4 weeks; format: functional, organism-based; summary of the method: as §3
[7] = Effect on TNF-alpha level in standard diet fed Wistar rat serum at 20 mg/kg/day, ip administered for 4 weeks by ELISA; format: toxicity, organism-based; conditions: in vivo, 672 h
Summary of the method: (§6)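 Male Wistar rats on HFD or SD for 12 weeks received 20 mg/kg/day i.p. (saline, 2% DMSO, 5% Cremophor-EL) or vehicle for the last 28 days. Circulating IL-1β, TNF-α, BNP and Gal-3 quantified by ELISA in blood collected after sacrifice. n=6–7 per group.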

[8] = Drug metabolism in human THP-1 cells assessed as half time for compound hydrolysis to 2-(5-(2-Chlorobenzyl)-2-oxo-1,3,4-oxadiazol-3(2H)-yl)acetic acid at 100 uM by RP-HPLC analysis; format: ADME, cell-based
Summary of the method: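 PMA-differentiated THP-1 cells lysed in RIPA buffer. Compound added to lysate at 100 μM final (from 10 mM DMSO stock) at 37 °C. Aliquots at intervals deproteinized with CH3CN/0.1% TFA and quantified by RP-HPLC against standards. Pseudo-first-order t1/2 from exponential decay fit; three experiments.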

[9] = target: NACHT, LRR and PYD domains-containing protein 3 (Homo sapiens, UniProt Q96P20); assay: Inhibition of NLRP3 inflammasome activation in PMA-differentiated human THP-1 cells assessed as inhibition of LPS/ATP-induced IL-1 beta release pretreated for 4 hrs with LPS followed by incubation with compound for 1 hr and later treated with ATP for 1.5 hrs by ELISA; format: cell-based
[10] = test system: Rattus norvegicus; assay: as §5, with “oxidative stress” for “inflammation”, “MDA” for “TNF-alpha”, “TBARS assay” for “ELISA”; format: functional, organism-based
Summary of the method: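 Same rat diet, dosing and Langendorff ischemia/reperfusion protocol. LV homogenized 10% w/v in 0.9% KCl pH 7.4. Homogenate heated at 100 °C for 15 min with TCA and TBA plus butylated hydroxytoluene, centrifuged, and read at […]. MDA expressed as nmol/g heart tissue, compared with sham hearts perfused for 190 min.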

[11] = test system: Rattus norvegicus; assay: Antiinflammatory activity against high fat diet fed-induced metaflammation Wistar rat model assessed as reduction in HFD-induced metabolic alterations by measuring reduction in total cholesterol level in plasma at 20 mg/kg/day, ip administered for 4 weeks; format: functional, organism-based; summary of the method: as §3
[12] = Drug metabolism in human serum assessed as half time for compound hydrolysis to 2-(5-(2-Chlorobenzyl)-2-oxo-1,3,4-oxadiazol-3(2H)-yl)acetic acid at 100 uM by RP-HPLC analysis; format: ADME, cell-free
Summary of the method: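 Compound at 100 μM final (from 10 mM DMSO stock) in human male AB serum held at 37 °C. Aliquots at intervals deproteinized with CH3CN/0.1% TFA, centrifuged, filtered and analysed by RP-HPLC against calibration standards. Pseudo-first-order t1/2 from exponential decay fit; three experiments.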

[13] = test system: Rattus norvegicus; assay: Cardioprotective activity against ischemia/reperfusion-induced myocardial injury and standard diet fed Wistar rat model assessed as decrease in LDH activity in coronary effluents at 20 mg/kg/day, ip administered for 4 weeks followed by excised heart exposed to global ischemia for 30 mins and reperfusion for 120 mins and measured during first 10 mins of reperfusion by spectrophotometric analysis; format: functional, organism-based
Summary of the method: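 HFD or SD rats, dosed 20 mg/kg/day i.p. for the final 28 days, anaesthetised with ethyl carbamate (2 g/kg i.p.). Hearts Langendorff-perfused with Krebs–Henseleit buffer (pH 7.4, 37 °C, 12 ml/min); 40 min stabilization, 30 min global no-flow ischemia, 120 min reperfusion. Coronary effluent collected on ice before ischemia and at 10, 20, 30 min reperfusion; LDH activity by McQueen method. n=6–7.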

[14] = test system: Rattus norvegicus; assay: Antiinflammatory activity against high fat diet fed-induced metaflammation Wistar rat model assessed as reduction in HFD-induced anthropometric alterations by measuring reduction in body weight gain at 20 mg/kg/day, ip administered for 4 weeks; format: functional, organism-based; summary of the method: as §4
[15] = n-Octanol/water distribution coefficient, log D of the compound at pH 7.4 measured after 4 hrs by shake flask method; format: physicochemical
Summary of the method: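 Shake-flask at room temperature between n-octanol and 50 mM phosphate buffer pH 7.4, ionic strength 0.15 M KCl. Phases were pre-saturated by 4 h shaking. Compound at about 0.1 mg/ml in buffer, shaken about 20 min with n-octanol, then centrifuged at 10000 rpm for 10 min.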

[16] = test system: Rattus norvegicus; assay: Cardioprotective activity against high fat diet fed-induced metaflammation Wistar rat model assessed as reduction in myocardial damage by measuring reduction in plasma BNP level at 20 mg/kg/day, ip administered for 4 weeks by ELISA; format: functional, organism-based; summary of the method: as §6
[17] = test system: Rattus norvegicus; assay: as §1, with “standard” for “high fat”, “fed” for “fed obese”; format: functional, organism-based; summary of the method: as §2

Sequence of NACHT, LRR and PYD domains-containing protein 3 (Q96P20 whole entry, the tested form may be a part): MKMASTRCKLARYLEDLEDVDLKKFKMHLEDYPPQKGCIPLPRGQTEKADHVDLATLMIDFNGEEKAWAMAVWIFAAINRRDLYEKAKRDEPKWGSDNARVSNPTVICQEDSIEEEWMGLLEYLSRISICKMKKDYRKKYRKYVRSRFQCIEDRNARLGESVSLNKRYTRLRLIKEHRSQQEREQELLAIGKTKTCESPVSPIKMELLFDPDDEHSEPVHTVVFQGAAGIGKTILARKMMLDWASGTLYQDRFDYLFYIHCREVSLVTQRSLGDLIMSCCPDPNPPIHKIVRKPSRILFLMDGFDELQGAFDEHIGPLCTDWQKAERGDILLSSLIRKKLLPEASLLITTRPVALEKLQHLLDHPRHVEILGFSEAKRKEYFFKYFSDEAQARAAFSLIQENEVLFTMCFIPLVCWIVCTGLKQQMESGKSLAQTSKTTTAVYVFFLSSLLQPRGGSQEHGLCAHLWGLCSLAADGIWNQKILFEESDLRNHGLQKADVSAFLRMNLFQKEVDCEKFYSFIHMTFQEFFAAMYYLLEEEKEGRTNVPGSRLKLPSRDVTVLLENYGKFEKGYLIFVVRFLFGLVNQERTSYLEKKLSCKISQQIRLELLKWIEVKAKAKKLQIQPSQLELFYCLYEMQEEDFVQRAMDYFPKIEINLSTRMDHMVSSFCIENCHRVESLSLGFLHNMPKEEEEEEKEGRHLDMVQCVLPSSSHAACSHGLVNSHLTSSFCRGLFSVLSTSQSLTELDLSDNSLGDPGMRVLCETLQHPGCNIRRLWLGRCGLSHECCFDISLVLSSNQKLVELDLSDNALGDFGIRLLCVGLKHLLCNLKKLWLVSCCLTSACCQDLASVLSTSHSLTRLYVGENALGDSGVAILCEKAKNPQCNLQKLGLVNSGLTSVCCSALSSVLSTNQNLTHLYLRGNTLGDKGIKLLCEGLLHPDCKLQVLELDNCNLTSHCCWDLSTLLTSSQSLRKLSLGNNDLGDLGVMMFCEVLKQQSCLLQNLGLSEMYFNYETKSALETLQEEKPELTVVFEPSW

half-life at 100 µM [8]: 1.08 h | IC50 [9]: 16.6 µM | half-life at 100 µM [12]: 4 h | logD at 4 h [15]: 2.03
Compound: CCOC(=O)Cn1nc(Cc2ccccc2Cl)oc1=O
inhibition [1]: Active | Activity [2]: Non-Toxic | Activity [3]: Active | Activity [4]: 18 mmHg | inhibition [5]: Active | Activity [6]: Active | Activity [7]: Non-Toxic | inhibition [10]: Active | Activity [11]: Active | Activity [13]: Active | Activity [14]: inactive | Activity [16]: Active | inhibition [17]: Active
